# In the library only some 2.8% were active in any assay of this set; here they are far more common.
# NPY-Y2 PAM-ag: human NPY-Y2 potentiation or agonism, primary screen. cells expressing NPY-Y2, potentiator/agonist read-out. activation, % at 3.6 µM. 220,000 compounds, 0.45% hits. AID 1359; in the data active = activation above about 27%;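 note: cells stimulated with NPY near EC25 plus isoproterenol at EC100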
# Target sequence (P49146 whole entry, looked up): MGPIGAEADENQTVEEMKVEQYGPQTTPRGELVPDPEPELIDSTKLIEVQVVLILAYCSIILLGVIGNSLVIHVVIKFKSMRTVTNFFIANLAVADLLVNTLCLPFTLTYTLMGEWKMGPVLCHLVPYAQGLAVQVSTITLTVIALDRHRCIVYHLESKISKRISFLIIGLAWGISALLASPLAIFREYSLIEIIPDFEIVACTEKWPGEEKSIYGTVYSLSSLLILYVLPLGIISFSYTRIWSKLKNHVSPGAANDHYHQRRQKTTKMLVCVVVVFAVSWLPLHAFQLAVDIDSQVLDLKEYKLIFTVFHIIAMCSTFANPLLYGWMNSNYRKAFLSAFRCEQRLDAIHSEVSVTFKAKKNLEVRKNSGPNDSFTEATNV
# NPY-Y1 PAM-ag: potentiates or activates human NPY-Y1 receptor. NPY-Y1 expressing cells, potentiator/agonist activation. activation, % at 3.6 µM. 220,000 compounds, 0.37% hits; in the data active = activation above about 33%, passing the limit was not always enough;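 note: cells stimulated with NPY at EC10 then isoproterenol at EC100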
# NPY-Y1 antag: blocks the human neuropeptide Y Y1 receptor; 200,000 compounds, 1% hits; P25929; AID 1040; HEK293-CNG Y1 cells, membrane potential fluorescence; NPY at EC95, then isoproterenol; inhibition, % at 3.6 µM;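 active = inhibition above the campaign mean inhibition of all tested compounds plus 3 SD, cut at about 20% in these data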
#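 Test system: HEK293 cells co-expressing NPY Y1 receptor and cyclic-nucleotide gated channel; Also added: NPY (25 nM), isoproterenol (1 µM), Ro 20-1724 (25 µM); Compound dosing: one concentration, 3.6 µM, in 0.4% DMSO; Timing: dye 3 h, compound 60 min room temperature, stimulation 45 min; Technique: Membrane-potential fluorescent dye readout.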
# Measles CPE: protection of cells from measles virus. Measles virus-infected cells, CPE protection, absorbance. protection (pct of control), % at 4 µM. 140,000 compounds, 1.5% hits. AID 841; in the data active = protection mostly above about 24%, no sharp cut-off; inactive = mostly below about 26%
# Rad51 HR inh: blocks human Rad51 in homologous recombination | hRad51 DNA strand exchange, fluorescence dequenching | 200,000 compounds, 0.085% hits | AID 1385 | inhibition, % at 10 µM | Q06609;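 active = inhibition above 40% at the single screening dose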
#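 Test system: preformed human Rad51 ssDNA filaments. Compound dosing: single dose, 10 µM final compound. Incubation: filaments 15 min 37 °C, then compound 30 min. Technique: FRET fluorescence dequenching, excitation 485 nm, emission 520 nm. Read-out basis: percent inhibition from fluorescence, normalised to plate control and blank means. Benchmarks: plate controls and plate blanks.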
# NPY Y2 blocker: blocks the human neuropeptide Y Y2 receptor. P49146. NPY-Y2 expressing cells, antagonist mode. inhibition, % at 2.7 µM. 140,000 compounds, 0.99% hits
# NPY1 antag conf: confirmation of human neuropeptide Y receptor Y1 antagonists; shares compounds with NPY-Y1 antag; HEK293-CNG NPY-Y1, membrane potential fluorescence, cAMP; NPY challenge against isoproterenol-raised cAMP; inhibition, % at 3.6 µM; 1,200 compounds, 21% hits; AID 1254; in the data active = inhibition above about 20%
# NPY-Y2 antag ct: antagonizes human NPY-Y2, counter-screen to NPY-Y1 antagonists; shares compounds with NPY-Y1 antag; HEK293 NPY-Y2 CNG membrane potential fluorescence, antagonism; cells given NPY, then isoproterenol; inhibition, % at 3.6 µM; 1,200 compounds, 28% hits; AID 1255
# Numbers stand for hits; 0 = inactive; - = no result shown. Cut-off read from the data, not from the text of the source, unless noted: active = inhibition above about 17%; inactive = the rest.
SMILES,NPY-Y2 PAM-ag,NPY-Y1 PAM-ag,NPY-Y1 antag,Measles CPE,Rad51 HR inh,NPY Y2 blocker,NPY1 antag conf,NPY-Y2 antag ct
Cc1ccc(NC(=O)C2CCN(S(=O)(=O)c3ccccc3)CC2)cc1,0,0,0,-,0,-,-,-
CCCCCCCn1c2c(c(=N)c3ccccc31)CCC2,0,0,66,-,0,-,60,62
COc1cc(OC)c(C(=O)NCCCn2ccnc2)cc1OC,0,0,0,-,-,-,-,-
Cc1ccc(NC2c3ncccc3C(=O)N2Cc2ccco2)c(C)c1 (centres undefined),0,0,0,-,0,-,-,-
O=C(Nc1ccccc1)c1ccc(S(=O)(=O)NCc2ccco2)cc1,0,0,0,0,0,0,-,-
CCOC(=O)C1=C(O)C(=O)N(Cc2ccccc2)CC1,0,0,0,-,-,-,-,-
Cc1ccc(-n2cccn2)c(CN2CCCC(C(=O)c3ccc4c(c3)OCO4)C2)c1 (centres undefined),0,0,28,-,0,-,24,28
Cc1ccc(C(c2nnnn2CCc2ccccc2)N2CCC(C)CC2)cc1 (centres undefined),0,0,0,0,0,0,-,-
N#Cc1nc(COc2ccc(Br)cc2)oc1NCCCn1ccnc1,0,0,26,0,-,0,0,0
COc1cccc(-c2cc(C(=O)NCCCn3ccnc3)c3ccccc3n2)c1,0,0,0,0,0,0,-,-
C=CCNC(=O)c1onc(CSc2ccc(Cl)cc2)c1C(=O)O,0,0,22,0,0,0,0,0
CC(C)(C)NCC(=O)N/N=C/c1ccc(OCc2ccccc2)cc1,0,0,25,-,0,-,21,31
CCc1ccc(C(=O)NC(CCSC)C(=O)O)cc1 (centres undefined),0,0,0,0,0,0,-,-
CC(=O)N1CCN(CC(=O)Nc2ccccc2Sc2ccccc2)CC1,0,0,0,0,0,0,-,-
Cc1cc(NC(=O)COC(=O)c2oc3c(Cl)cccc3c2C)no1,0,0,0,0,0,0,-,-
Cc1ccc(C2C3=C(CC(C)(C)CC3=O)NC3=C2C(=O)c2ccccc23)cc1 (centres undefined),0,0,22,0,-,0,0,18
CCCn1nc(NS(C)(=O)=O)c2cc3cccc(C)c3nc21,0,0,27,0,0,0,0,0
CCCC(=O)Nc1nn(C)c2nc3cc(C)ccc3cc12,-,-,-,-,0,-,-,-
CCOc1ccc(-c2cc(CCCC(=O)Nc3cccc(OC)c3)no2)cc1,0,0,21,0,0,0,0,21
CCOC(=O)c1[nH]c(C)c(C(=O)C(C)C)c1C,0,0,0,0,0,0,-,-
O=C1c2ccccc2C(=O)N1CCCCSc1nc2ccccc2c(=O)n1CCCN1CCOCC1,0,0,0,-,0,-,-,-
Cc1cccc(OCc2n(CC(=O)OC3CC(C)CCC3C(C)C)c3ccccc3[n+]2C)c1 (centres undefined),0,0,28,-,0,-,24,39
FC(F)(F)c1cc(-c2ccco2)nc(-n2nc(C(F)(F)F)cc2C2CC2)n1,0,0,21,0,0,0,0,0
CC(C)N1C(=O)C(Cc2nc3ccccc3c(=O)n2-c2ccccc2)c2ccccc21 (centres undefined),0,0,22,0,0,0,0,18
COc1ccc(-c2n(Cc3ccccc3)c3ccccc3[n+]2Cc2ccccc2)cc1,0,0,62,-,0,-,0,22
SMILES,NPY-Y2 PAM-ag,NPY-Y1 PAM-ag,NPY-Y1 antag,Measles CPE,Rad51 HR inh,NPY Y2 blocker,NPY1 antag conf,NPY-Y2 antag ct
C[C@H]1CC[C@H]2C(=O)N3[C@H](c4cccc(N5CCCC5=O)c4)[C@@H](C)CC[C@H]3C(=O)N2[C@@H]1c1cccc(N2CCCC2=O)c1,0,0,0,0,-,0,-,-
COc1cccc(NC(=O)CN2CCN(c3ccccc3F)CC2)c1,0,0,22,0,0,0,0,0
CCC(C)(C)NC(=O)C(c1ccccc1F)N(Cc1ccco1)C(=O)c1csnn1 (centres undefined),0,0,0,0,0,0,-,-
O=C(c1ccc2c(c1)OCO2)C1CCCN(Cc2cc(F)ccc2-n2cccn2)C1 (centres undefined),0,0,0,-,0,-,-,-
CS(=O)(=O)c1nc(-c2ccco2)cc(C(F)(F)F)n1,0,0,24,0,0,0,0,46
CCN(CC)CCNC(=S)NC(=O)c1cn(-c2ccccc2)nc1-c1ccc(OC)cc1,0,0,26,-,0,-,0,32
COc1cccc(-c2cc(C(=O)Nc3nc4ccccc4s3)c3ccccc3n2)c1,0,0,31,0,0,0,26,38
Cc1ccc2c(c1)C(C)CC(C)(C)N2C(=O)CN1CCN(C)CC1 (centres undefined),0,0,-,-,0,-,-,-
CCN(CC)c1ncnc2scc(C3COc4ccccc4O3)c12 (centres undefined),0,0,38,0,0,0,0,0
CC(OC(=O)CC(NC(=O)c1ccccc1Cl)c1ccccc1)C(=O)Nc1cccc(Cl)c1Cl (centres undefined),0,0,30,0,0,0,27,17
Cc1sc(NC(=S)NC(=O)C(C)(C)C)c(C(N)=O)c1C,0,0,0,0,0,0,-,-
O=C(O)CSc1nc(-c2ccccc2)nc2c1oc1ccccc12,0,0,23,-,0,0,0,0
CCOc1cc(Br)ccc1S(=O)(=O)N1CCC(C(N)=O)CC1,0,0,0,0,0,0,-,-
CCOC(=O)c1ccc2nc(CCC(=O)N[C@H](C(=O)OC)C(C)C)c(=O)n(CC)c2c1,0,0,0,-,0,-,-,-
C=C(C)CSc1nnc(-c2cccc(S(=O)(=O)N(C)C)c2)n1-c1cc(OC)ccc1OC,0,0,26,0,0,0,0,0
O=C(CCCN1C(=O)c2cccc3cccc(c23)C1=O)N1CCc2ccccc2C1,0,0,23,0,0,0,0,0
COC(=O)c1ccc(C2C(Oc3ccc(OC)cc3)C(=O)N2CCc2ccc(F)cc2)cc1 (centres undefined),0,0,21,0,0,0,0,0
Cc1nc(-c2cccc(NS(=O)(=O)c3ccc4ccccc4c3)c2)cs1,0,0,32,0,0,0,0,0
CCN(CC)CCCN(C(=O)Cn1nnc(-c2ccc(OC)c(OC)c2)n1)C(C(=O)NC(C)(C)C)c1ccc(F)cc1 (centres undefined),0,0,32,-,0,-,21,39
NNC(=O)[C@@H]1C[C@@H]1c1ccccc1,0,0,0,0,-,0,-,-
O=C(NCC(c1cccnc1)N1CCN(c2ccc(F)cc2)CC1)C1CCCCC1 (centres undefined),0,0,66,0,0,0,0,0
CC(=O)c1c(C)[nH]c(C(=O)CN2C(=O)NC(C)(CCC(C)C)C2=O)c1C (centres undefined),0,0,0,-,0,-,-,-
Cc1ccc(C)c(-c2[nH]ncc2CN2CCCC(CO)(Cc3ccccc3C)C2)c1 (centres undefined),0,0,0,-,-,-,-,-

# Screens: PubChem, several laboratories
